Laboratory results taken from article PMC4733660 (Organic & biomolecular chemistry, 2010).
Where two headings read alike, the source gives them in different places.

Experiments:
Type in all cases: biochemical
PHD2 = PHD2 (Homo sapiens, UniProt Q9GZT9); assay: PHD2 fluorescence-based; conditions: for PHD2 Residual Activity (%): HTRF-based assay, enzyme concentration 20 nM, 400 μM compound concentration; for PHD2 inhibition (in words): 400 μM inhibitor concentration
[1] = molecular target: T1, formaldehyde dehydrogenase (FDH) (Pseudomonas putida, UniProt P46154); assay: FDH counterscreen, spectrophotometric assay; conditions: enzyme concentration 50 μM, 200 μM compound concentration
T1 sequence (P46154 1-399): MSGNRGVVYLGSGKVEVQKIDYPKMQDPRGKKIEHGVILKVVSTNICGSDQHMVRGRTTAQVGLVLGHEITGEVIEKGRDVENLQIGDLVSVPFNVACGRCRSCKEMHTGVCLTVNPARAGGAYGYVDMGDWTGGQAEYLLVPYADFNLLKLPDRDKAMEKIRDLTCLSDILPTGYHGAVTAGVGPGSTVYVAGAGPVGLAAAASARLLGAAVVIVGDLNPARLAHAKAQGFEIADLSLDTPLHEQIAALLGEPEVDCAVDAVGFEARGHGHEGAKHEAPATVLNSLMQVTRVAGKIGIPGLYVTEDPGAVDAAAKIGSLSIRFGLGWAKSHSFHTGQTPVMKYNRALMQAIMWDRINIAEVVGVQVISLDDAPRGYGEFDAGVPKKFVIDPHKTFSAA
How it was run: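 Counterscreen run on the coupling enzyme alone to exclude false JMJD2E hits from FDH inhibition. FDH turnover of formaldehyde with NAD+ followed spectrophotometrically. Enzyme 50 μM; test compound at 200 μM; activity expressed as residual % of uninhibited FDH.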

JMJD2E = molecular target: T2, JMJD2E (Homo sapiens, UniProt B2RXH2); assay: FDH-coupled spectrophotometric turnover assay of JMJD2E; conditions: for JMJD2E Residual Activity (%): enzyme concentration 400 nM, 200 μM compound concentration
T2 sequence (B2RXH2 1-506): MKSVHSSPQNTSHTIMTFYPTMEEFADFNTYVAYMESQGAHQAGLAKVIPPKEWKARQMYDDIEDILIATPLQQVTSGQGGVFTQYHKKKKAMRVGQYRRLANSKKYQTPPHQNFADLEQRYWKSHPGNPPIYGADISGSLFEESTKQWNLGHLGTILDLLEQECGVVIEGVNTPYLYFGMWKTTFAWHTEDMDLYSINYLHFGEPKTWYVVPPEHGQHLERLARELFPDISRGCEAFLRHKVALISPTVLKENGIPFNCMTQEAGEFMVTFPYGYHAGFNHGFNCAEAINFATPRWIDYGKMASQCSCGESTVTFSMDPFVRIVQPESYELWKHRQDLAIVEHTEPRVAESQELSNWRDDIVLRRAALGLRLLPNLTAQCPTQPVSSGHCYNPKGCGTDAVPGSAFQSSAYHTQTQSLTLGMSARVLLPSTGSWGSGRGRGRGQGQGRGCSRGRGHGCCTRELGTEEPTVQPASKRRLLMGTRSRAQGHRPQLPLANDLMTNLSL

Chain of PHD2 (Q9GZT9 whole entry): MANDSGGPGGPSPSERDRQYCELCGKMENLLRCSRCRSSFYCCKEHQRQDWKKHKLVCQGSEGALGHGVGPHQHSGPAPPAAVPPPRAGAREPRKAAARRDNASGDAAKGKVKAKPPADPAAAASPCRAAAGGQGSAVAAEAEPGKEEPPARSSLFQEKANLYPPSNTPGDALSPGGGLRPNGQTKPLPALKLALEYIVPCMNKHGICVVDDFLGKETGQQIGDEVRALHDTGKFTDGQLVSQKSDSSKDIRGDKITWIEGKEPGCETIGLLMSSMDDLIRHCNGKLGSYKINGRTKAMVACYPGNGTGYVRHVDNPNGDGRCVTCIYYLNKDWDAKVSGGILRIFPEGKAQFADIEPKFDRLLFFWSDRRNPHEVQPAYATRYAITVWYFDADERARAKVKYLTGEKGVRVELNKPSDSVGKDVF

| SMILES | PHD2 Residual Activity (%) (PHD2) | FDH Residual Activity (%) [1] [%] | JMJD2E Residual Activity (%) (JMJD2E; FDH-coupled assay) | PHD2 inhibition (in words) (PHD2) | JMJD2E inhibition (in words) (JMJD2E; FDH-coupled assay) | IC50 (JMJD2E; read-out: JMJD2E IC50, FDH-coupled assay) [µM] | IC50 (JMJD2E) [µM] |
| --- | --- | --- | --- | --- | --- | --- | --- |
| O=C(O)c1ccnc(C(=O)O)c1 [Compound 5, 2,4-pyridine dicarboxylic acid, reference compound] | 22 | 100 | 0 | – | – | – | – |
| O=C(O)c1ccnc(C(=O)O)c1-c1ccccc1 [Compound 34, 3-Phenylpyridine-2,4-dicarboxylic acid] | 100 | 100 | 84 | – | – | – | – |
| O=C(O)c1ccnc(C(=O)O)c1Oc1ccccc1 [Compound 36, 3-Phenoxypyridine-2,4-dicarboxylic acid] | 88 | 91 | 48 | inactive | inactive | – | – |
| Nc1c(C(=O)O)ccnc1C(=O)O [Compound 50, 3-amino-2,4-PDCA] | 23 | – | – | – | highly active | ~0.1 | – |
| O=C(O)c1ccnc(C(=O)O)c1Nc1ccccc1 [Compound 37, 3-(Phenylamino)pyridine-2,4-dicarboxylic acid] | 100 | 83 | 0 | do not inhibit PHD2 | potent | – | – |
| O=C(O)c1ccnc(C(=O)O)c1/C=C/c1ccccc1 [Compound 35, (E)-3-Styrylpyridine-2,4-dicarboxylic acid] | 85 | 87 | 25 | – | some recovery of inhibitory potency | – | 66 |
